Measurements: ChEMBL document CHEMBL4007487, “Discovery of Novel Pyridone-Conjugated Monosulfactams as Potent and Broad-Spectrum Antibiotics for Multidrug-Resistant Gram-Negative Infections” (J Med Chem, 2017)
Values after ≈ are worked out from the molar mass of the structure shown.

Assays:
[1] = test system: Pseudomonas aeruginosa; assay: Antibacterial activity against extended spectrum beta-lactamase IMP-4 producing multidrug resistant Pseudomonas aeruginosa clinical isolates after 18 hrs by broth microdilution method; type: functional
[2] = test system: Klebsiella pneumoniae; assay: Antibacterial activity against extended spectrum beta-lactamase KPC-2 producing multidrug resistant Klebsiella pneumoniae clinical isolates after 18 hrs by broth microdilution method; type: functional
[3] = test system: Escherichia coli; assay: Antibacterial activity against extended spectrum beta-lactamases producing Escherichia coli clinical isolates after 18 hrs by broth microdilution method; type: functional
[4] = test system: Acinetobacter baumannii; assay: Antibacterial activity against extended spectrum beta-lactamase OXA-23 producing multidrug resistant Acinetobacter baumannii clinical isolates after 18 hrs by broth microdilution method; type: functional
[5] = test system: Plasma; assay: Fraction unbound in human plasma at 10 uM after 4 hrs by LC-MS/MS based rapid equilibrium dialysis method; type: ADME, cell-free
In short: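 Human plasma spiked at 10 μM was dialysed against buffer in a rapid equilibrium dialysis device for 4 h at 37 °C under 5% CO2 (n = 4). Both sides were quantified by LC–MS/MS. Fraction unbound was taken as the buffer concentration divided by the total plasma-side concentration.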

[6] = Drug degradation in human plasma at 10 uM after 4 hrs by LC-MS/MS analysis; type: ADME, cell-free; conditions: read-out: Drug degradation
In short: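 Human plasma containing compound (10 μM, n = 4) was incubated for 4 h at 37 °C under 5% CO2. Concentrations at T0 and at 4 h were measured by LC–MS/MS, and degradation was expressed as a percentage relative to the T0 average.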

[7] = Volume of distribution in steady state in Sprague-Dawley rat at 1 mg/kg, iv measured up to 180 mins by LC-MS/MS analysis; type: ADME, organism-based; conditions: in vivo, read-out: Vdss
In short: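 Male Sprague-Dawley rats (200–220 g, n = 3 per group) received 1.0 mg/kg iv in water. Blood was taken from the retrobulbar vein at 2, 5, 15, 30, 45, 60, 90 and 180 min. Plasma was quantified by LC–MS/MS, and parameters were derived by noncompartmental analysis of mean plasma concentrations.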

[8] = in vivo; conditions: Sprague-Dawley, rat, iv, 1 mg/kg
[9] = test system: Klebsiella pneumoniae; assay: Antibacterial activity against Klebsiella pneumoniae isolate 212232 after 18 hrs by broth microdilution method; type: functional; conditions: isolate 212232, 18 h
In short: (§1)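 CLSI broth microdilution in Mueller-Hinton broth with 16 mg/L 2,2'-bipyridyl added. Compounds were dissolved in DMSO, or in water for meropenem and ceftizoxime sodium, then serially diluted in growth medium.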

[10] = test system: Escherichia coli; assay: Antibacterial activity against Escherichia coli isolate 210737 after 18 hrs by broth microdilution method; type: functional; conditions: isolate 210737, 18 h; in short: as §1
[11] = Klebsiella pneumoniae, 18 h, read-out: MIC

SMILES | MIC [1] | MIC [2] | MIC [3] | MIC [4] | Fu [5] | metabolised at 4 h, 10 µM [6] | MIC [2, 11] | Vd [7] | AUC(0-t) at 3 h [8] | MIC [9] | MIC [10]
CC1(C)[C@H](NC(=O)/C(=N\OC(c2cc(=O)c(O)cn2O)C2CC2)c2csc(N)n2)C(=O)N1OS(=O)(=O)O (stereo not given in full) | 0.25 to 4 µg/mL (≈ 0.448 to 7.16 µM) | 0.06 to 64 µg/mL | 0.06 to 4 µg/mL (≈ 0.107 to 7.16 µM) | 0.5 to 2 µg/mL (≈ 0.895 to 3.58 µM) | 39% | 24% | – | – | – | – | –
CCC(O/N=C(\C(=O)N[C@@H]1C(=O)N(OS(=O)(=O)O)C1(C)C)c1csc(N)n1)c1cc(=O)c(O)cn1O (stereo not given in full) | 0.125 to 4 µg/mL (≈ 0.229 to 7.32 µM) | >0.03 to 64 µg/mL | 0.25 to 2 µg/mL (≈ 0.457 to 3.66 µM) | 0.25 to 2 µg/mL (≈ 0.457 to 3.66 µM) | 35% | 27% | – | – | – | – | –
CC(O/N=C(\C(=O)N[C@@H]1C(=O)N(OS(=O)(=O)O)C1(C)C)c1nsc(N)n1)c1cc(=O)c(O)cn1O (stereo not given in full) | 0.5 to 64 µg/mL (≈ 0.937 to 120 µM) | – | – | 2 to 64 µg/mL (≈ 3.75 to 120 µM) | 37% | 13% | 0.25 to 64 µg/mL (≈ 0.469 to 120 µM) | – | – | – | –
CC1(C)[C@H](NC(=O)/C(=N\OC(c2nccs2)c2cc(=O)c(O)cn2O)c2csc(N)n2)C(=O)N1OS(=O)(=O)O (stereo not given in full) | 1 to 2 µg/mL (≈ 1.66 to 3.32 µM) | – | – | 0.5 to 2 µg/mL (≈ 0.831 to 3.32 µM) | – | – | – | – | – | – | –
CC(C)[C@H](O/N=C(\C(=O)N[C@@H]1C(=O)N(OS(=O)(=O)O)C1(C)C)c1nsc(N)n1)c1cc(=O)c(O)cn1O | 1 to 2 µg/mL (≈ 1.78 to 3.56 µM) | – | 0.5 to 2 µg/mL (≈ 0.89 to 3.56 µM) | 1 to 4 µg/mL (≈ 1.78 to 7.12 µM) | 27% | 16% | 1 to 4 µg/mL (≈ 1.78 to 7.12 µM) | – | – | – | –
CC(C)[C@H](O/N=C(\C(=O)N[C@@H]1C(=O)N(OS(=O)(=O)O)C1(C)C)c1nc(N)sc1Cl)c1cc(=O)c(O)cn1O | 0.06 to 1 µg/mL (≈ 0.101 to 1.68 µM) | – | 0.06 to 1 µg/mL (≈ 0.101 to 1.68 µM) | 0.5 to 1 µg/mL (≈ 0.84 to 1.68 µM) | 23% | 33% | 0.25 to 0.5 µg/mL (≈ 0.42 to 0.84 µM) | – | – | – | –
CC(C)[C@@H](O/N=C(\C(=O)N[C@@H]1C(=O)N(OS(=O)(=O)O)C1(C)C)c1csc(N)n1)c1cc(=O)c(O)cn1O | 1 to 4 µg/mL (≈ 1.78 to 7.14 µM) | – | 0.06 to 2 µg/mL (≈ 0.107 to 3.57 µM) | 0.25 to 64 µg/mL (≈ 0.446 to 114 µM) | – | – | 0.06 to 0.5 µg/mL (≈ 0.107 to 0.892 µM) | – | – | – | –
Cc1cc(=O)c(O)cn1CCO/N=C(\C(=O)N[C@@H]1C(=O)N(OS(=O)(=O)O)C1(C)C)c1csc(N)n1 | 64 µg/mL (≈ 121 µM) | – | 1 to 64 µg/mL (≈ 1.88 to 121 µM) | 8 to 64 µg/mL (≈ 15.1 to 121 µM) | – | – | 8 to 64 µg/mL (≈ 15.1 to 121 µM) | – | – | – | –
CC(C)C(O/N=C(\C(=O)N[C@@H]1C(=O)N(OS(=O)(=O)O)C1(C)C)c1csc(N)n1)c1cc(=O)c(O)cn1O (stereo not given in full) | 0.25 to 1 µg/mL (≈ 0.446 to 1.78 µM) | – | – | 0.125 to 1 µg/mL (≈ 0.223 to 1.78 µM) | 35% | 29% | – | 0.3 L/kg | 1730 ng·h/mL | < 0.03 µg/mL | < 0.03 µg/mL
CC1(C)[C@H](NC(=O)/C(=N\OC(CO)c2cc(=O)c(O)cn2O)c2csc(N)n2)C(=O)N1OS(=O)(=O)O (stereo not given in full) | 0.25 to 16 µg/mL (≈ 0.456 to 29.2 µM) | – | 0.06 to 4 µg/mL (≈ 0.109 to 7.29 µM) | 0.5 to 2 µg/mL (≈ 0.912 to 3.65 µM) | 59% | 50% | 0.25 to 64 µg/mL (≈ 0.456 to 117 µM) | – | – | – | –
COC(=O)C(O/N=C(\C(=O)N[C@@H]1C(=O)N(OS(=O)(=O)O)C1(C)C)c1csc(N)n1)c1cc(=O)c(O)cn1O (stereo not given in full) | 1 to 4 µg/mL (≈ 1.73 to 6.94 µM) | – | 0.25 to 1 µg/mL (≈ 0.434 to 1.73 µM) | 0.5 to 1 µg/mL (≈ 0.867 to 1.73 µM) | 61% | 66% | 0.25 to 2 µg/mL (≈ 0.434 to 3.47 µM) | – | – | – | –
CC(=O)N(O)CCO/N=C(\C(=O)N[C@@H]1C(=O)N(OS(=O)(=O)O)C1(C)C)c1csc(N)n1 | ≥ 64 µg/mL | – | 4 to 32 µg/mL (≈ 8.32 to 66.6 µM) | 16 to 64 µg/mL (≈ 33.3 to 133 µM) | – | – | 32 to 64 µg/mL (≈ 66.6 to 133 µM) | – | – | – | –
Cn1nc(O)c(=O)nc1SCCO/N=C(\C(=O)N[C@@H]1C(=O)N(OS(=O)(=O)O)C1(C)C)c1csc(N)n1 | 16 to 64 µg/mL (≈ 28.3 to 113 µM) | – | 1 to 8 µg/mL (≈ 1.77 to 14.2 µM) | 16 to 64 µg/mL (≈ 28.3 to 113 µM) | – | – | 16 to 64 µg/mL (≈ 28.3 to 113 µM) | – | – | – | –
CC(O/N=C(\C(=O)N[C@@H]1C(=O)N(OS(=O)(=O)O)C1(C)C)c1csc(N)n1)c1cc(=O)c(O)cn1O (stereo not given in full) | 0.25 to 8 µg/mL (≈ 0.469 to 15 µM) | 0.03 to 64 µg/mL | 0.06 to 0.25 µg/mL (≈ 0.113 to 0.469 µM) | 0.5 to 64 µg/mL (≈ 0.939 to 120 µM) | 41% | 24% | – | – | – | – | –
CC1(C)[C@H](NC(=O)/C(=N\OC(C(=O)O)c2cc(=O)c(O)cn2O)c2csc(N)n2)C(=O)N1OS(=O)(=O)O (stereo not given in full) | 1 to 4 µg/mL (≈ 1.78 to 7.11 µM) | – | 0.125 to 4 µg/mL (≈ 0.222 to 7.11 µM) | 0.5 µg/mL (≈ 0.889 µM) | – | – | 0.25 to 1 µg/mL (≈ 0.444 to 1.78 µM) | – | – | – | –
C=CC(O/N=C(\C(=O)N[C@@H]1C(=O)N(OS(=O)(=O)O)C1(C)C)c1csc(N)n1)c1cc(=O)c(O)cn1O (stereo not given in full) | 0.5 to 2 µg/mL (≈ 0.918 to 3.67 µM) | >0.03 to 64 µg/mL | – | 0.25 to 2 µg/mL (≈ 0.459 to 3.67 µM) | – | – | – | – | – | – | –
